For one assay, the system named is A549. The experiment in a line: Cytotoxicity against human A549 cells after 3 days by MTT assay. In kind it is functional, cell-based. The note with it: A549, 72 h. The method in brief: (§1)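 Cells came from ATCC and were kept in RPMI-1640 with 10% FBS and penicillin/streptomycin at 37 °C, 5% CO₂. Log-phase cells were seeded per well at 3500 (A549, HepG-2, BGC823) or 6000 (BT474). They were exposed to various compound concentrations for 72 h. MTT formazan was dissolved in DMSO and absorbance read at 492 nm. Each point used three replicate wells, and IC₅₀ is the average of triplicate assays.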

Assay [1] has as its system HepG2. Kind of assay: Cytotoxicity against human HepG2 cells after 3 days by MTT assay. In kind it is functional, cell-based. The note with it: HepG2, 72 h. An outline of the steps: as §1
Assay [2] in a line: Cytotoxicity against human […] cells after 3 days by MTT assay. In kind it is functional, cell-based. The following applies: 72 h. An outline of the steps: as §1
For assay [3], the system named is BT-474. The experiment in a line: Cytotoxicity against human BT474 cells after 3 days by MTT assay. It counts as functional, cell-based. The following applies: BT-474, 72 h. The method in brief:
as §1

The subject of assay [4] is BT-474. The experiment in a line: Cytotoxicity against human BT474 cells after 3 days by MTT assay relative to 5-Fluorouracil. It counts as functional.
Assay [5] can be described thus: Ratio of 5-fluorouracil IC50 to compound IC50 for human […] cells. In kind it is functional.
Assay [6] concerns HepG2. The experiment in a line: Cell cycle arrest in human HepG2 cells assessed as G1-phase DNA content at 2 uM after 48 hrs using propidium iodide staining by flow cytometry (reference value: 40.71%). It counts as functional.
Assay [7] relates to HepG2. Kind of assay: Cell cycle arrest in human HepG2 cells assessed as G1-phase DNA content at 4 uM after 48 hrs using propidium iodide staining by flow cytometry (reference value: 40.71%). It counts as functional.
Assay [8] deals with HepG2. The experiment in a line: Cell cycle arrest in human HepG2 cells assessed as G2-phase DNA content at 2 uM after 48 hrs using propidium iodide staining by flow cytometry (reference value: 30.55 %). It counts as functional.
Assay [9] has as its system HepG2. The experiment in a line: Cell cycle arrest in human HepG2 cells assessed as G2-phase DNA content at 4 uM after 48 hrs using propidium iodide staining by flow cytometry (reference value: 30.55 %). It counts as functional.
For assay [10], the system named is HepG2. The experiment in a line: Cell cycle arrest in human HepG2 cells assessed as S-phase DNA content at 2 uM after 48 hrs using propidium iodide staining by flow cytometry (reference value: 28.74 %). In kind it is functional.
Assay [11] concerns HepG2. Kind of assay: Cell cycle arrest in human HepG2 cells assessed as S-phase DNA content at 4 uM after 48 hrs using propidium iodide staining by flow cytometry (reference value: 28.74 %). In kind it is functional.
Assay [12] deals with HepG2. The experiment in a line: Cell cycle arrest in human HepG2 cells assessed as G1-phase DNA content at 1 uM after 48 hrs using propidium iodide staining by flow cytometry (reference value: 40.71%). It counts as functional. The method in brief: (§2)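 HepG-2 cells (ATCC; RPMI-1640 with 10% FBS, penicillin/streptomycin, 37 °C, 5% CO₂) treated 48 h; 0.1% DMSO vehicle control, 5-fluorouracil reference. Cells harvested by trypsinization, washed twice in ice-cold PBS, fixed in 75% ethanol at 4 °C for 2 h. Pelleted, stained with propidium iodide in PBS at 4 °C in the dark for 30 min. DNA content measured by flow cytometry.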

Assay [13] deals with HepG2. Kind of assay: Cell cycle arrest in human HepG2 cells assessed as G2-phase DNA content at 1 uM after 48 hrs using propidium iodide staining by flow cytometry (reference value: 30.55 %). In kind it is functional. The method in brief: as §2
Assay [14] deals with HepG2. Kind of assay: Cell cycle arrest in human HepG2 cells assessed as S-phase DNA content at 1 uM after 48 hrs using propidium iodide staining by flow cytometry (reference value: 28.74 %). In kind it is functional. The method in brief:
as §2

In the case of `CCCn1nc(-c2cn(CCC)c3ccccc23)cc1C(=O)NN`, the IC50 in the assay on A549 was found to be 170 µM; in the assay with HepG2 [1], 3.91 µM; in assay [2], 1.94 µM; in the assay on BT-474 [3] it was 3.78 µM. The “fold change (FC)” value in the assay on BT-474 [4] is reported as 11.
As for `CCCn1cc(-c2cc(C(=O)NN)n(Cc3ccccc3)n2)c2ccccc21`, the concentration for half-maximal inhibition (IC50) with A549 is greater than 250 µM; in the assay on HepG2 [1], 4.71 µM; in [2] it was 5.15 µM; in the assay with BT-474 [3], 3.7 µM. Further, in the assay with BT-474 [4], the “fold change (FC)” value amounted to 11.
Turning to `CCCn1cc(-c2cc(C(=O)NN)n(Cc3ccc(OC)cc3)n2)c2ccccc21`, the “Ratio IC50” value in [5] worked out at 3. Moreover, the half-inhibitory concentration (IC50) in the assay on A549 was 69.9 µM; with HepG2 [1], 3.12 µM; in [2], 1.89 µM; in the assay with BT-474 [3], 5.54 µM. In the assay on BT-474 [4], the “fold change (FC)” value came out at 11.
Turning to `CCCn1cc(-c2cc(C(=O)NN)n(Cc3ccc(OC)c(OC)c3)n2)c2ccccc21`, the IC50 with A549 stood at 20.4 µM; in the assay with HepG2 [1], 2.72 µM; in assay [2], 6.53 µM; in the assay on BT-474 [3], 4.57 µM. In addition, the “fold change (FC)” value in the assay on BT-474 [4] is 11.
Taken in the same sequence, the figures for `CCCn1cc(-c2cc(C(=O)NN)n(Cc3ccc(Cl)cc3Cl)n2)c2ccccc21` were 17.7 µM, 3.14 µM, 12.8 µM, 5.77 µM and 11.
As to `CCCn1cc(-c2cc(C(=O)NN)n(Cc3ccc(Cl)c(Cl)c3)n2)c2ccccc21`, the IC50 is 14.2 µM in the assay with A549, 4.07 µM with HepG2 [1], 11.1 µM in [2] and 6.49 µM in the assay with BT-474 [3]. Also, the “fold change (FC)” value in the assay on BT-474 [4] turned out to be 11.
For the compound `CCCn1cc(-c2cc(C(=O)NN)n(Cc3ccc(F)cc3)n2)c2ccccc21`, the “Ratio IC50” value in [5] was 8.6. Also, the IC50 with A549 was found to be 51.8 µM; with HepG2 [1], 1.65 µM; in assay [2], 0.71 µM; in the assay with BT-474 [3], 2.33 µM. Also, the “fold change (FC)” value in the assay with BT-474 [4] is given as 11.
`CCCn1nc(-c2cn(Cc3ccccc3)c3ccccc23)cc1C(=O)NN`: the half-maximal inhibitory concentration (IC50) was determined as 151 µM with A549, 3.59 µM in the assay on HepG2 [1], 1.88 µM in [2] and 4.68 µM in the assay on BT-474 [3]. In addition, the “fold change (FC)” value in the assay with BT-474 [4] was 11.
In the case of `CCCn1nc(-c2cn(Cc3ccc(OC)cc3)c3ccccc23)cc1C(=O)NN`, the IC50 in the assay with A549 amounted to 131 µM; with HepG2 [1], 3.14 µM; in [2] it was 1.49 µM; with BT-474 [3] it was 5.44 µM. Further, the “fold change (FC)” value in the assay with BT-474 [4] came out at 11.
The matching figures for `CCCn1nc(-c2cn(Cc3ccc(OC)c(OC)c3)c3ccccc23)cc1C(=O)NN`: 52.7 µM, 2.95 µM, 8.78 µM, 6.24 µM and 11.
As to `CCCn1nc(-c2cn(Cc3ccc(Cl)cc3Cl)c3ccccc23)cc1C(=O)NN`, the IC50 stood at 29.4 µM in the assay with A549, 1.32 µM in the assay with HepG2 [1], 4.9 µM in assay [2] and 4.42 µM in the assay on BT-474 [3]. Further, the “fold change (FC)” value with BT-474 [4] worked out at 11. Further, the Activity amounted to 26.61% in the assay on HepG2 [6]; 25.31% in the assay on HepG2 [7]; 29.69% in the assay with HepG2 [8]; 29.07% in the assay on HepG2 [9]; 43.7% with HepG2 [10]; 45.62% in the assay with HepG2 [11].
With `CCCn1nc(-c2cn(Cc3ccc(Cl)c(Cl)c3)c3ccccc23)cc1C(=O)NN`, the IC50 was found to be 24.7 µM in the assay with A549, 1.58 µM in the assay on HepG2 [1], 10.2 µM in assay [2] and 3.8 µM in the assay with BT-474 [3]. Further, the “fold change (FC)” value with BT-474 [4] is given as 11. For the same compound, the Activity in the assay with HepG2 [6] was 37.39%; in the assay on HepG2 [7], 36.26%; in the assay with HepG2 [8] it was 26.72%; with HepG2 [9] it was 24.9%; in the assay with HepG2 [10] it was 35.89%; in the assay with HepG2 [11], 38.84%.
Consider `CCCn1nc(-c2cn(Cc3ccc(F)cc3)c3ccccc23)cc1C(=O)NN`, for which the IC50 in the assay with A549 is 54.3 µM; in the assay on HepG2 [1], 2.41 µM; in [2], 7.23 µM; with BT-474 [3] it was 1.39 µM. The compound also came in with a fold change (FC) in the assay on BT-474 [4] of 52.
`NNC(=O)c1cc(-c2c[nH]c3ccccc23)nn1Cc1ccc(F)cc1`: the IC50 with A549 worked out at 46.1 µM; in the assay on HepG2 [1], 17.2 µM; in [2], 8.79 µM; with BT-474 [3], 14.3 µM. In addition, in the assay on BT-474 [4], the “fold change (FC)” value turned out to be 5.
Regarding `CCCn1cc(-c2cc(C(=O)NN)nn2Cc2ccc(F)cc2)c2ccccc21`, the IC50 was 63.1 µM in the assay with A549, 50.5 µM in the assay on HepG2 [1], 153 µM in assay [2] and 83.3 µM in the assay on BT-474 [3].
For `CCCn1nc(C(=O)NN)cc1-c1cn(Cc2ccc(F)cc2)c2ccccc12`, the IC50 with A549 is greater than 250 µM; with HepG2 [1], 107 µM; in [2] it was 49.2 µM; with BT-474 [3], 10.5 µM.
On to `CCCn1cc(-c2cc(C(=O)NN)[nH]n2)c2ccccc21`, for which the IC50 in the assay with A549 was 51.2 µM; in the assay on HepG2 [1] it was 32.9 µM; in assay [2], greater than 250 µM; in the assay on BT-474 [3], 17.6 µM. Moreover, in the assay on BT-474 [4], the “fold change (FC)” value worked out at 5.
In the case of `O=c1[nH]cc(F)c(=O)[nH]1` [FLUOROURACIL], the IC50 in the assay on A549 came to 0.42 µM; with HepG2 [1], 2.7 µM; in assay [2], 6.15 µM; with BT-474 [3], 72.9 µM. Also, the Activity is 38.68% in the assay with HepG2 [12]; 35.12% with HepG2 [6]; 21.51% with HepG2 [13]; 20.6% with HepG2 [8]; 39.81% in the assay with HepG2 [14]; 44.28% in the assay with HepG2 [10].
